# STAT1 inh – STAT1 signaling inhibitors, primary screen, cell-based, HTS, luciferase reporter; AID 920, 2007; inhibition, % at 5.5 µM; hit rate 0.35% among 200,000; NIH 3T3 STAT1-luciferase reporter, IFN-gamma, luminescence;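 active = inhibition above a set limit, the mean inhibition across all tested compounds plus 3 SD, cut at about 34% in these data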;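 note: 0% = IFN-gamma with DMSO and 100% = IFN-gamma with 300 µM nifuroxazide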
# APP 5'UTR act – activators of APP 5'UTR luciferase reporter, primary screen, SH-SY5Y cells; SH-SY5Y APP 5'UTR luciferase reporter, luminescence; zero percent = DMSO vehicle wells; activation, % at 2 µM; hit rate 1% among 190,000;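 active = activation above a set limit, based on mean plus 3 SD of controls, cut at about 140% in these data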
# STAT3 act-1 – IL-6 driven STAT3 reporter potentiators, primary screen, U3A cells, luciferase, luminescence, MLSCN library | AID 871, 2007 | IL-6 STAT3-luciferase reporter; 100% = signal with IL-6 EC80 alone | hit rate 0.91% among 190,000 | activation (% of control), % at 5.6 µM;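 active = activation above the screen-wide mean of compound activation plus 3 SD, cut at about 130% in these data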;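 note: 0% = background luminescence of wells with medium and substrate only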
#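 Test system: human U3A cells carrying STAT3-luciferase construct; control set: IL-6-only wells as 100% reference; timing: compound pre-incubation 1 h before IL-6, then 6 h stimulation at 37 °C; also added: IL-6 stimulus at 33 ng/mL final; evaluation: % activation versus median of IL-6-stimulated wells; detection: reporter luminescence signal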
# STAT3 inh-1 – IL-6 driven STAT3 reporter inhibitors, primary screen, U3A cells, luciferase, luminescence, MLSCN library; IL-6 STAT3-luciferase reporter; host cell line lacks STAT1; inhibition, % at 5.5 µM; hit rate 0.89% among 190,000; AID 862, 2007;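 active = inhibition above the mean inhibition across all screened compounds plus 3 SD, cut at about 44% in these data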;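 note: 0% = DMSO only wells and 100% = 100 µM nifuroxazide control wells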
# STAT1 act-1 – STAT1 signaling activators, primary screen, cell-based, HTS, luciferase reporter; hit rate 2.6% among 200,000; AID 932, 2007; activation (% of control), % at 5.5 µM; NIH 3T3 STAT1-luciferase reporter, IFN-gamma, luminescence; 100% = IFN-gamma alone, no compound;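 active = activation above the screen-wide mean activation plus 3 SD, cut at about 130% in these data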;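 note: raw ratio to IFN-gamma control signal so 100% means no change and 0% no light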
# NF-kB expr up – activators of NF-kB expression in neurons, primary screen, cell-based, HTS. human neuronal cells, NF-kB reporter expression; stronger effect = higher value. hit rate 1.6% among 190,000. fold change at 12.5 µM; in the data active = fold change above about 3.3
# STAT3 inh-2 – STAT3 reporter inhibitors, retest of hits, confirmation, U3A cells, luciferase, luminescence; shares compounds with STAT3 inh-1; IL-6 STAT3 luciferase reporter; cell line lacks STAT1; inhibition, % at 5.7 µM; hit rate 45% among 1,200; AID 1265, 2008;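 active = inhibition above the hit cutoff computed for the primary STAT3 screen, cut at about 44% in these data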;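 note: 0% = IL-6 plus DMSO and 100% = IL-6 plus nifuroxazide control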
# NFkB inh 2 – NF-kB reporter inhibitors in human cells, confirmation, counter-screen for STAT3 inhibitor project, cell-based, HEK293T, luciferase, TNF-alpha stimulus. TNF-alpha induced. hit rate 36% among 1,200. inhibition, % at 5.7 µM. AID 1308, 2008. shares compounds with STAT3 inh-1;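 active = inhibition above the mean of solvent-only control wells plus 3 SD, cutoff set per campaign, cut at about 13% in these data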;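 note: 0% = TNF-alpha with DMSO and 100% = TNF-alpha with MG high control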
# STAT1 inh 2 – STAT1 reporter inhibitors, IFN-gamma induced, confirmation, counter-screen for STAT3 inhibitor project, cell-based, NIH 3T3, luciferase luminescence; shares compounds with STAT3 inh-1; inhibition, % at 5.7 µM; NIH 3T3 STAT1-luciferase reporter; hit rate 27% among 1,200;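 active = inhibition above the mean plus 3 SD of solvent-only control wells, limit set per screening run, cut at about 16% in these data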;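 note: 0% = DMSO with IFN-gamma and 100% = nifuroxazide control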
# STAT3 act-2 – STAT3 reporter potentiators, retest of hits, confirmation, U3A cells, luciferase, luminescence | shares compounds with STAT3 act-1 | AID 1267, 2008 | potentiation (% of control), % at 5.7 µM | IL-6 potentiation; U3A cells lack STAT1; 100 means same as IL-6 alone | hit rate 64% among 1,200;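 active = percent activation of the STAT3 luciferase reporter above a set limit taken from the earlier primary screen, cut at about 130% in these data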;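 note: 0% = background signal of medium plus substrate and 100% = median of IL-6 with DMSO wells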
# NFkB act 2 – NF-kB reporter activators in human cells, counter-screen for STAT3 activator project; shares compounds with STAT3 act-1; NF-kappaB reporter activation; activation (% of control), % at 5.7 µM; hit rate 11% among 1,200; AID 1309, 2008; in the data active = activation above about 120%;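 note: reporter induced by TNF-alpha stimulation; 100% = median of stimulated DMSO wells and 0% = no signal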
# STAT1 act-2 – STAT1 reporter activators, IFN-gamma induced, counter-screen for STAT3 activator project, cell-based, NIH 3T3, luciferase luminescence. shares compounds with STAT3 act-1. NIH 3T3 STAT1-luciferase reporter. activation (% of control), % at 5.7 µM. hit rate 13% among 1,200. AID 1318, 2008;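 active = activation above the solvent-only control well mean plus 3 SD, set per screening run, cut at about 120% in these data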;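 note: 100% = IFN-gamma with DMSO median signal so 100% means no change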
# STAT1 activ conf – STAT1 signaling activators, confirmation, cell-based, HTS, luciferase reporter | activation (% of control), % at 5.7 µM | shares compounds with STAT1 act-1 | hit rate 97% among 1,200 | NIH 3T3 STAT1-luciferase reporter, IFN-gamma potentiation, luminescence; 100% = IFN-gamma EC80 alone, no compound | AID 1262, 2008;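 active = activation above a set limit carried over from the earlier primary STAT1 screen, cut at about 140% in these data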;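 note: simple ratio to median IFN-gamma plus DMSO wells so 0% means no light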
# NFkB act – NF-kB reporter activators, TNF-alpha stimulated, counter-screen for STAT1 activator project, cell-based, HEK293T, luciferase luminescence; hit rate 43% among 1,200; AID 1306, 2008; 100% = TNF-alpha with vehicle only; activation (% of control), % at 5.7 µM; shares compounds with STAT1 act-1;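 active = activation above the mean of solvent-only control wells plus 3 SD, set per campaign, cut at about 130% in these data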;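 note: TNF-alpha given at a submaximal dose yielding about 80% of full reporter signal; values are well signal over median control so 100% means no change and 0% no light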
# STAT3 act STAT1c – STAT3 reporter activation by STAT1 hits, confirmation, counter-screen for STAT1 activator project, U3A cells, luciferase, luminescence. hit rate 46% among 1,200. activation (% of control), % at 5.7 µM. shares compounds with STAT1 act-1. AID 1316, 2008. IL-6; cells lack STAT1; 100 = IL-6 alone, no compound effect;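 active = activation above the solvent-only control well mean plus 3 SD, set per plate batch, cut at about 110% in these data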;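 note: 0% = no luminescence and 100% = median IL-6 plus DMSO wells; higher means more STAT3 reporter activation so hits are non-selective activators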
# Numbers without * were called inactive; . = no result shown. Compounds with a hit are over-represented: about 5.1% of the library has one in this group of screens.
SMILES,STAT1 inh,APP 5'UTR act,STAT3 act-1,STAT3 inh-1,STAT1 act-1,NF-kB expr up,STAT3 inh-2,NFkB inh 2,STAT1 inh 2,others
CN(C)C(=O)Oc1cccc(-c2cn3cc(Cl)ccc3n2)c1,-25,46,97,4,122,1.1,.,.,.,
CNC(=S)N1CC2CC(C1)c1cccc(=O)n1C2 (stereo not given),-2,-1,101,-1,102,1.1,.,.,.,
CC(NC1=NCCS1)c1ccccc1 (stereo not given),1,17,102,0,99,1.3,.,.,.,
O=C(/C=C/C=C/c1ccccc1)CC1(O)C(=O)Nc2ccccc21 (stereo not given),0,-15,120,-12,100,1.2,.,.,.,
CC(=O)N1N=C2C3CCN(CC3)C2C1c1ccc(F)cc1 (stereo not given),2,2,102,5,97,0.93,.,.,.,
O=c1[nH]c(=S)[nH]c(O)c1N=Nc1ccc(OC(F)F)cc1,-53,95,81,28,147*,1.2,.,.,.,
CCCCCCn1c(O)c(C=NC2CCN(Cc3ccccc3)CC2)c(=O)[nH]c1=O,-5,-20,72,33,108,0.53,.,.,.,
CCOc1nc(NC(C)C)nc(N2CC3CC(C2)c2cccc(=O)n2C3)n1 (stereo not given),2,3,102,3,95,0.94,.,.,.,
N=c1c2c(n(Cc3ccc(Cl)cc3Cl)c3c1CCC3)CCCC2,25,-2,61,51*,77,0.61,.,.,.,
CCCCn1c(=O)c(C(=O)Nc2ccsc2C(=O)OC)c(O)c2ccccc21,6,13,145*,-54,95,1,.,.,.,STAT3 act-2=165*;NFkB act 2=112;STAT1 act-2=112
Cn1cccc1CN1CCN(C(=O)COc2ccccc2)CC1,-2,11,104,4,102,0.96,.,.,.,
CN1C2CCC1/C(=C/c1ccccn1)C(=O)/C2=C\c1ccccn1,-118,-95,57,53*,209*,0.47,32,-71,-262,STAT1 activ conf=477*;NFkB act=252*;STAT3 act STAT1c=57
CN(Cc1c[nH]c2ccccc12)C1CCCCC1,11,4,120,-12,90,1.2,.,.,.,
CCN1/C(=C\C=C\C2=[N+](CC)c3ccccc3C2(C)C)C(C)(C)c2ccccc21,56*,-93,16,100*,40,0.17,.,.,.,
Cn1nc(-c2ccc(OCC(=O)N3CCN(Cc4ccccc4)CC3)cc2)c2ccccc2c1=O,19,17,54,60*,82,0.26,49*,20*,17*,
C#CC[N+]1(C)C2CCC1CC(O)C2 (stereo not given),-12,-7,101,4,109,1.1,.,.,.,
CCCCCCOc1ccc(CN2CCN(CC)CC2)cc1,-5,145*,109,-5,105,1.1,.,.,.,
O=C(CCS(=O)(=O)c1ccc(Br)cc1)N1CCC2(CC1)OCCO2,48*,16,94,14,56,1.2,.,.,.,
CC(C)n1c(=O)c(C=Nc2cccc([N+](=O)[O-])c2)c(O)n(CCc2ccccc2)c1=O,4,1,137*,-47,96,1.1,.,.,.,STAT3 act-2=139*;NFkB act 2=103;STAT1 act-2=104
O=C1C=Cc2ccccc2C1=O,9,-8,141*,-44,91,0.9,.,.,.,
COC(=O)C(O)(c1ccc(NC(=S)NC(=O)c2ccc(Cl)cc2Cl)cc1)C(F)(F)F (stereo not given),-2,15,105,-6,102,1.4,.,.,.,
O=C(C1CCN(c2nc3ccc(Br)cc3s2)CC1)N1CCC2(CC1)OCCO2,-9,36,47,63*,108,0.83,66*,13,-18,
CN(C)C(=O)Oc1ccc(OCc2nc3ccccc3[nH]2)cc1,-4,88,54,58*,103,1.7,29,5,-3,
CCn1nc(/C=C/c2ccccc2)nc2c(=O)n(C)c(=O)nc1-2,86*,41,39,74*,19,0.24,.,.,.,
CC1CN=C(NCc2ccc(F)cc2)S1 (stereo not given),-6,46,95,8,104,1.2,.,.,.,

# High-throughput results (PubChem)
